697 NFkB inh = inhibitors of the PMA/ionomycin-induced NF-kB reporter in 697 B cells | 697 B-cell NF-kB luciferase reporter, 16 h | inhibition, % at 4 µM | actives 0.33% (n = 330,000); in the data active = inhibition above about 35%
IMP-1 inh = blocks Pseudomonas aeruginosa IMP-1 metallo-beta-lactamase | purified IMP-1, nitrocefin hydrolysis, epi-absorbance fluorescence | inhibition, % at 5.6 µM | actives 0.45% (n = 290,000) | AID 1556;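 active = inhibition above the mean plus 3 SD of all compounds in the same screening run, cut at about 4.5% in these data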
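System – purified recombinant IMP-1 beta-lactamase · Input – IMP-1 dispensed at 0.2 nM · Timing – 15 min preincubation plus 25 min reaction at 25 °C · Signal – Epi-absorbance fluorescence, 480 nm excitation, 530 nm emission · Measure – percent IMP-1 inhibition derived from blank-referenced optical density · Controls – Enzyme-plus-DMSO low control, enzyme-free DMSO high control · Replication – singlicate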
aSyn UTR inh = MLPCN primary screen, SNCA 5' untranslated region | alpha-synuclein 5'UTR reporter, inhibitor activity | actives 0.82% (n = 300,000) | inhibition, % (tested at 7.5 µM) | AID 1813; in the data active = inhibition above about 60%;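 also: H4 neuroglioblastoma cells stably carrying SNCA 5'UTR luciferase fusion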
Jurkat NFkB inh = lowers PMA/ionomycin-induced NF-kB signal in Jurkat cells | inhibition, % at 4 µM | PMA/ionomycin-induced NF-kB luciferase reporter, luminescence | actives 0.53% (n = 330,000) | AID 435003; in the data active = inhibition above about 50%
VIM-2 inhibitor = blocks Pseudomonas aeruginosa VIM-2 metallo-beta-lactamase. purified VIM-2, nitrocefin hydrolysis, epi-absorbance fluorescence. inhibition, % at 5.6 µM. actives 0.89% (n = 290,000);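 active = inhibition above the mean of all tested compounds plus 3 SD, cutoff set per screening run, cut at about 7.5% in these data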;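 also: red hydrolysis product quenches plate fluorescence so inhibitors raise well fluorescence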
Mdm2-MdmX inh = human Mdm2/MdmX binding inhibition; O15151+Q00987; SaOS-2 split-luciferase Mdm2/MdmX complementation, luminescence; actives 3% (n = 330,000); AID 485346; inhibition, % at 8 µM;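 active = inhibition of at least 50% at 8 µM in the primary screen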
Target sequence (O15151 whole entry, looked up): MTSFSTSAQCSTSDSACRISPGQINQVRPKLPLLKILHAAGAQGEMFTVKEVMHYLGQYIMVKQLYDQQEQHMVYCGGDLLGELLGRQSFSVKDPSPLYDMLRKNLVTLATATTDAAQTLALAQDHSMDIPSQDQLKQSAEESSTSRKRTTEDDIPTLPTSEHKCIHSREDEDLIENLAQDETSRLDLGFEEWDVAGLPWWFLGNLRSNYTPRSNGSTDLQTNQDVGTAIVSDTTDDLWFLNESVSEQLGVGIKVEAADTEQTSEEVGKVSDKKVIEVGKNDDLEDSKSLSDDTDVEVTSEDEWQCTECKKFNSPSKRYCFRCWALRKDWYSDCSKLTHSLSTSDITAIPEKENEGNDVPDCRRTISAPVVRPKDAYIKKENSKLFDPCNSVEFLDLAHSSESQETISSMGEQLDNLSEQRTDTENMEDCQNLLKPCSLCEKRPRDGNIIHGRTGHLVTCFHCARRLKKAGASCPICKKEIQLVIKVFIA
Target sequence (Q00987 whole entry, looked up): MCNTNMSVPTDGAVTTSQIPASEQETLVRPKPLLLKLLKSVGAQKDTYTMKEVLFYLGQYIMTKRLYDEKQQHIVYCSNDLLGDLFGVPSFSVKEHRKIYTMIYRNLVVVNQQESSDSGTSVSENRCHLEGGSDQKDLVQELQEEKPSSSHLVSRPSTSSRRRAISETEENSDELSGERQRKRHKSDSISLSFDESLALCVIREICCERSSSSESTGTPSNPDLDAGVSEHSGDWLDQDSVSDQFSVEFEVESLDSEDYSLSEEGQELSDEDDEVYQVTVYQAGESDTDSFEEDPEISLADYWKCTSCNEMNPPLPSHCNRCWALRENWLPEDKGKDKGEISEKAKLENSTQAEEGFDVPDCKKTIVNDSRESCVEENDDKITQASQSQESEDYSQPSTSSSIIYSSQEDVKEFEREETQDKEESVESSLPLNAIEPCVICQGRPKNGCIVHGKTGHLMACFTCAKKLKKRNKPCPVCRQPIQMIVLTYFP
Mdm2-MdmX conf = confirmation of human Mdm2/MdmX interaction inhibitors. shares compounds with Mdm2-MdmX inh. Mdm2-MdmX binding, luminescent assay. inhibition, % at 8 µM. actives 55% (n = 10,000). AID 489028; in the data active = inhibition above about 40%
Full FLuc ctr = full-length luciferase inhibition in Mdm2/MdmX counter-screen | shares compounds with Mdm2-MdmX inh | SaOS-2 full-length luciferase counterscreen, luminescence | inhibition, % at 8 µM | actives 77% (n = 6,200) | AID 504607;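 active = mean inhibition at 8 µM reaching about 37%, which flags the compound as non-specific, limit read from the data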;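 also: p53-null SaOS-2 cells with luciferase driven by a doxycycline-inducible promoter; compound on cells about two nights before reading with doxycycline added after day one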
Each line names hits and unclear results; the compound was inactive in the other large screens (follow-up assays come after a bar, where shown). Rows were chosen to be rich in hits. Some 4.7% of all compounds tested hit in one or more screens of this group.

COc1ccc(NC(=O)CCc2nnc3ccc(N4CCN(c5cccc(OC)c5)CC4)nn23)cc1	none
O=c1c2ccccc2nnn1CSc1nnc(-c2cccs2)n1Cc1ccccc1	Mdm2-MdmX inh 61 | Mdm2-MdmX conf 49 | Full FLuc ctr 72
Cc1cc(C)c2nc(/N=C(\N)NC(=O)Nc3ccccc3)nc(C)c2c1	Mdm2-MdmX inh 54 | Mdm2-MdmX conf 48 | Full FLuc ctr 70
CN(C)/C=C/c1oc2ccc(O)cc2c1[N+](=O)[O-]	none
O=C(C[C@H]1C[C@H](C(=O)N2CCOCC2)[C@@]2(CCC3CCCC3)c3[nH]c4cc(-c5ccco5)ccc4c3CCN2C1=O)NCCN1CCOCC1	none (no result: IMP-1 inh, aSyn UTR inh, Jurkat NFkB inh, VIM-2 inhibitor)
CN(CCOc1ccccc1)C(=O)C1CCN(C(=O)c2ccc(F)cc2)CC1	none
CN(C)/C=C/C(=O)c1ccc2noc(-c3ccccc3)c2c1	Mdm2-MdmX inh 51 | Mdm2-MdmX conf inactive
CN(C)CCCNC(=O)C[C@H]1C[C@H](C(=O)N2CCOCC2)[C@@]2(CCC3CCCC3)c3[nH]c4cc(-c5ccco5)ccc4c3CCN2C1=O	Mdm2-MdmX inh 95 (no result: IMP-1 inh, aSyn UTR inh, Jurkat NFkB inh, VIM-2 inhibitor) | Mdm2-MdmX conf inactive
CCc1ccc(NC(=O)c2ccc(F)c(S(=O)(=O)NCC3COc4ccccc4O3)c2)cc1 (configuration not stated)	Mdm2-MdmX inh 56 | Mdm2-MdmX conf 40 | Full FLuc ctr 55
CC(=O)n1cc(N(C(=O)CCl)c2ccc(Cl)cc2)c2ccccc21	aSyn UTR inh 103, Mdm2-MdmX inh 99 | Mdm2-MdmX conf 100 | Full FLuc ctr inactive
Cc1ccc(/C(N)=N/OC(=O)c2cccc(Cn3cc(C(F)(F)F)ccc3=O)c2)cc1	Mdm2-MdmX inh 89 | Mdm2-MdmX conf 50 | Full FLuc ctr 76
O=C(O)c1ccc2c3c(cccc13)C(=O)N(c1ccccc1)C2=O	none
COc1ccc(NC(=O)NNC(=O)c2cc3occc3n2C)c(OC)c1	none
Cc1ccc(-n2c(O)c(C=NCc3ccccn3)c3ccccc3c2=O)cc1C	Mdm2-MdmX inh 51 | Mdm2-MdmX conf inactive
CC(C)c1nc(NCCO)c(C#N)c2c1CCCC2	Mdm2-MdmX inh 53 | Mdm2-MdmX conf 57 | Full FLuc ctr inactive
CCOc1cc(/C=C/C(=O)c2ccc3c(c2)OCCO3)ccc1OCC(=O)N(C)C	Mdm2-MdmX inh 55 | Mdm2-MdmX conf inactive | Full FLuc ctr 51
Cc1ccc(S(=O)(=O)N(C(=N)N)c2nc(N(C)C)nc(N(C)C)n2)cc1	none
CNC(=O)c1cccnc1Nc1cccc(C(F)(F)F)c1	none
Nc1nc(-c2ccccc2)nc(-c2ccccc2O)n1	Mdm2-MdmX inh 62 | Mdm2-MdmX conf inactive
Oc1[nH]c2ccc(Br)cc2c1N=NC(=S)Nc1ccc(F)cc1	Mdm2-MdmX inh 71.2 | Mdm2-MdmX conf 69.7 | Full FLuc ctr 42.7
C=CCn1c(O)c(N=NC(=O)c2ccccc2NS(=O)(=O)c2cccs2)c2ccccc21	none
Cc1ccc(OCC(=O)Nc2ccc(NC(=O)c3ccccc3)c(C)c2)cc1	none (no result: aSyn UTR inh)
CCOC(=O)c1nn(-c2ccc(C)cc2)c(=O)cc1OCC(=O)Nc1ccc(OC)cc1	none (no result: IMP-1 inh, VIM-2 inhibitor)
CN(CC(=O)Nc1ccccc1Br)C(=O)c1cccnc1Nc1cccc(C(F)(F)F)c1	Mdm2-MdmX inh 56 | Mdm2-MdmX conf inactive
Cc1cc(=O)n2c3ccccc3n(CC(O)CN3CCC(C)CC3)c2c1C#N (configuration not stated)	none (no result: 697 NFkB inh, Jurkat NFkB inh, Mdm2-MdmX inh)
C=CCC[C@@H](Cc1ccc(F)cc1)C(=O)OC[C@H](Cc1c[nH]c2ccccc12)NC(=O)[C@H](CC=C)CC(=O)NCCO	Mdm2-MdmX inh 54 (no result: IMP-1 inh, aSyn UTR inh, VIM-2 inhibitor) | Mdm2-MdmX conf inactive
COc1ccccc1N(C(=O)CCl)c1cn(C(C)=O)c2ccccc12	Mdm2-MdmX inh 96 | Mdm2-MdmX conf 100 | Full FLuc ctr 52
CN1C(=O)C(C)(C)c2cc(S(=O)(=O)N3CCN(c4ccc(F)cc4)CC3)ccc21	none
O=C(NCCc1ccc2c(c1)OCCO2)c1ccc([N+](=O)[O-])cc1Cl	none
NC(=O)c1ccc(NC(=O)C#Cc2ccccc2)cc1	Mdm2-MdmX inh 85 | Mdm2-MdmX conf 77 | Full FLuc ctr 51
Cc1cccc(-n2ncc3c(=O)[nH]c(SCC(=O)NCCC4=CCCCC4)nc32)c1	Mdm2-MdmX inh 90 (no result: IMP-1 inh, aSyn UTR inh, VIM-2 inhibitor) | Mdm2-MdmX conf inactive
COc1cccc(CN2CC(C(=O)NCCOc3cccnc3)CCC2=O)c1 (configuration not stated)	none
O=C1CCc2cc(S(=O)(=O)NC3CCCCC3)ccc2N1	none (no result: IMP-1 inh, aSyn UTR inh, VIM-2 inhibitor)
CC[C@H](C)[C@H](NC(=O)c1ccccc1)C(=O)Nc1ccc(S(=O)(=O)Nc2cc(C)nc(C)n2)cc1	none
FC(F)(F)c1cc(CO[C@@H]2CCCN[C@@H]2c2ccccc2)cc(C(F)(F)F)c1	Mdm2-MdmX inh 59 (no result: IMP-1 inh, aSyn UTR inh, VIM-2 inhibitor) | Mdm2-MdmX conf inactive
Cc1ccc(C(=O)CSc2nnc(-c3ccc4[nH]c(C)c(C)c4c3)o2)cc1C	Mdm2-MdmX inh 51 | Mdm2-MdmX conf inactive
CC(OC(=O)C1=COCCO1)C(=O)Nc1cc(S(=O)(=O)N2CCCCC2)ccc1Cl (configuration not stated)	none
COc1cccc(/C=N/NC(=O)CCn2c3ccccc3c3ccccc32)c1	none
CCn1c(SCC(=O)NCCc2ccccc2)nc2c([nH]c3ccccc32)c1=O	Mdm2-MdmX inh 59 | Mdm2-MdmX conf inactive
Cc1ccc(C)c(CN2CCC(CNC(=O)Nc3ccc(F)c(Cl)c3)CC2)c1	Mdm2-MdmX inh 69 | Mdm2-MdmX conf inactive | Full FLuc ctr 56
O=C(CC1C[C@H](C(=O)N2CCOCC2)[C@@]2(CCC3CCCC3)c3[nH]c4ccccc4c3CCN2C1=O)NCC12CC3CC(CC(C3)C1)C2 (some centres not stated)	Mdm2-MdmX inh 84 (no result: IMP-1 inh, aSyn UTR inh, VIM-2 inhibitor) | Mdm2-MdmX conf 68 | Full FLuc ctr 38
c1ccc(C2CC(c3ccccc3)n3c(nc4ccccc43)N2)cc1 (configuration not stated)	Mdm2-MdmX inh 63 | Mdm2-MdmX conf 40 | Full FLuc ctr 48
COc1cccc(-n2c(SCC(=O)N3CCOCC3)nc3c([nH]c4ccccc43)c2=O)c1	Mdm2-MdmX inh 65 | Mdm2-MdmX conf inactive
CCCNC(=O)c1ccccc1NS(=O)(=O)c1ccc(OC)c(OC)c1	none
O=C(CC(=O)Nc1ccc(Cl)cc1Cl)Nc1ccc(Cl)cc1Cl	none
C=CCn1c(SCC(=O)Nc2cc(C)on2)nc2sc(C)c(C)c2c1=O	Mdm2-MdmX inh 51 | Mdm2-MdmX conf inactive
O=C1CC(NS(=O)(=O)c2cccs2)CN1c1ccccc1 (configuration not stated)	none (no result: IMP-1 inh, VIM-2 inhibitor)
Oc1ccc(-c2csc(Nc3ccccn3)n2)cc1	none
Cc1cc(C)c2nc(NNC(=O)c3cc(-c4cccs4)nc4ccccc34)sc2c1	Mdm2-MdmX inh 77 | Mdm2-MdmX conf 68 | Full FLuc ctr 57
Cn1cnc(S(=O)(=O)NCc2ccc(Br)cc2)c1	none
Cc1ccc(S(=O)(=O)c2nc(S(C)(=O)=O)sc2N2CCCCC2C)cc1 (configuration not stated)	Mdm2-MdmX inh 57 | Mdm2-MdmX conf 41 | Full FLuc ctr 40
Cc1ccccc1C(=O)NNC(=O)c1cccc(Br)c1	none

From PubChem BioAssay
